OX1R antag-1: antagonists of human orexin 1 receptor (OX1R); O43613; OX1R-expressing cells, FRET antagonist read-out; inhibition, % at 6.6 µM; 1.8% of 330,000 active; in the data active means inhibition mostly above about 38%, no sharp cut-off; inactive means mostly below about 40%;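 further: 0% = agonist challenge alone and 100% = reference antagonist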
Target sequence (O43613 whole entry, looked up): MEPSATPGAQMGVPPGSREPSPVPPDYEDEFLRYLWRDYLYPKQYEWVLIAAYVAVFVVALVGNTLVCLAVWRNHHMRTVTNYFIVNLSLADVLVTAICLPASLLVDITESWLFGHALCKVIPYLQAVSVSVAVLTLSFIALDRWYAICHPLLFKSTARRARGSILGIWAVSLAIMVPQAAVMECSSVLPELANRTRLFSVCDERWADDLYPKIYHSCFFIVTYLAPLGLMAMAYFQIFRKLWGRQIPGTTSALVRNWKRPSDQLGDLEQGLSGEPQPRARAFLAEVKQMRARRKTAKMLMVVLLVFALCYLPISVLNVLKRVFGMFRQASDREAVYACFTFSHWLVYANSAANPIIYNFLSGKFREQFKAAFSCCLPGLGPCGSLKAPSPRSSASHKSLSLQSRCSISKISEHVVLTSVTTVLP
CHO parental Ca: counter-screen: ATP calcium response change in parental CHO cells; 0.63% of 330,000 active; inhibition, % at 5.6 µM; parental CHO-K1, ATP-induced calcium, Fluo-8 fluorescence;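 active means inhibition above that plate's mean sample inhibition plus 3 SD, cut at about 26% in these data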;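 further: 0% = ATP-challenged DMSO wells and 100% = DMSO wells without ATP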
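Test system: parental CHO cells; detection: calcium-sensitive Fluo-8 fluorescence; evaluation: percent inhibition of calcium signal; also added: ATP as calcium-mobilizing challenge; repeats: one well per compound; control set: ATP-challenged DMSO wells low, unchallenged DMSO wells high; compound: single nominal dose of 5.6 µM per compound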
OX1R antag-2: antagonists of human orexin 1 receptor. O43613. CHO/OX1R cells, Fluo-8 calcium fluorescence, orexin A. inhibition, % at 5 µM. 0.43% of 330,000 active. AID 434989;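 active means inhibition above its plate's threshold, mean inhibition of all tested compounds on the plate plus 3 SD, cut at about 37% in these data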;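 further: 0% = orexin A challenge wells and 100% = SB-334867-A antagonist wells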
TAAR1 antag: antagonists of human TAAR1. inhibition, % at 3 µM. 1.5% of 360,000 active. AID 624466. Q96RJ0. CHO RD-HGA16 TAAR1, Fluo-8 calcium fluorescence, antagonist;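 active means inhibition above a per-plate cutoff, the mean inhibition of test compounds on that plate plus 3 SD, cut at about 49% in these data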;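 further: 0% = DMSO plus EC80 beta-PEA response and 100% = DMSO alone without agonist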
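Test system: RD-HGA16 CHO cells with stable hTAAR1 and Gα16 / Probe or stimulus: EC80 β-phenethylamine stimulus / Times: seeding 17-24 h prior, 75-min 37 °C, 30-min RT dye loading / Detection: Fluo-8 calcium-sensitive fluorescence / Read-out basis: % inhibition scaled between DMSO and EC80 PEA controls / Repeats: singlicate, one well per test compound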
GPR7 antag: human neuropeptides B/W receptor 1 antagonism | inhibition, % at 4.4 µM | AID 1861 | GPR7-expressing cells, fluorescence antagonist assay | P48145 | 1.1% of 290,000 active; in the data active means inhibition above about 16%, passing the limit was not always enough;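 further: cells stimulated with the agonist NPW; 0% = agonist with vehicle and 100% = vehicle without agonist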
Target sequence (P48145 whole entry, looked up): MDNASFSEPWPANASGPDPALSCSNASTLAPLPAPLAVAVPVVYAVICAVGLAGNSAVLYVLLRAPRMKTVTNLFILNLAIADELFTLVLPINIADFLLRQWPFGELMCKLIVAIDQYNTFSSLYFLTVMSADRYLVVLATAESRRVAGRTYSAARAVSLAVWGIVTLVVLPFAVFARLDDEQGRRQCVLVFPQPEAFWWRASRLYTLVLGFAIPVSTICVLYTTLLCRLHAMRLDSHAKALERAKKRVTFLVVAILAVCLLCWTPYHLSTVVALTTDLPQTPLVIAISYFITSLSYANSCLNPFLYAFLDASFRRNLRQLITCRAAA
TAAR1 agonist: human TAAR1 agonism; Q96RJ0; CHO RD-HGA16 TAAR1, Fluo-8 calcium fluorescence; vehicle wells 0%, saturating PEA agonist 100%; activation, % at 3 µM; 0.99% of 360,000 active; AID 624467;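 active means activation above the mean activation of all test compounds in the run plus 3 SD, cut at about 38% in these data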
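System: CHO-derived RD-HGA16 cells with stable Gα16 and human TAAR1 / Times: 17-24 h plating, Fluo-8 75 min 37 °C, 30 min RT / Technique: calcium-sensitive Fluo-8 signal, excitation 470-495, emission 515-575 nm / Measure: % activation relative to PEA EC100 response / Benchmarks: DMSO and PEA EC100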
TAAR1 ag confirm: confirmation of human TAAR1 agonists | shares compounds with TAAR1 agonist | CHO RD-HGA16 TAAR1, Fluo-8 calcium fluorescence; scaled: DMSO 0%, maximal phenethylamine 100% | activation, % at 3 µM | 82% of 2,400 active;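 active means activation above a cutoff set at the run's mean compound activation plus 3 SD, cut at about 39% in these data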
Ga16 ag counter: nonselective agonist in parental cells, TAAR1 agonist counter-screen; shares compounds with TAAR1 agonist; 50% of 2,400 active; CHO-Ga16 parental, Fluo-8 calcium fluorescence; normalized to maximal ATP response, DMSO zero; AID 651787; activation, % at 3 µM;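 active means activation above the run cutoff, the mean activation over all tested wells plus 3 SD, cut at about 12% in these data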;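 further: 0% = DMSO wells and 100% = maximal ATP response on the peak over basal ratio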
TAAR1 desens: human TAAR1 agonist that also desensitizes the receptor | shares compounds with TAAR1 agonist | CHO RD-HGA16 hTAAR1, Fluo-8 calcium, beta-PEA response inhibition | inhibition, % at 3 µM | 46% of 2,400 active | AID 651951;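 active means inhibition above the run cutoff, the mean inhibition of all test compounds plus 3 SD, cut at about 49% in these data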;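 further: beta-PEA stimulus applied at its EC80; loss of beta-PEA calcium signal after compound pretreatment read as receptor desensitization; 0% = DMSO with beta-PEA at EC80 and 100% = DMSO alone without agonist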
Ga16 nonsel ant: counter-screen for TAAR1 agonists: nonselective Ga16 antagonists. shares compounds with TAAR1 agonist. CHO-Ga16 ATP-induced calcium, Fluo-8 fluorescence. inhibition, % at 3 µM. 39% of 2,400 active. AID 651952;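 active means inhibition above the plate's mean compound inhibition plus 3 SD, computed per plate, cut at about 22% in these data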;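 further: 0% = EC80 ATP with DMSO and 100% = DMSO wells without ATP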
Active calls of the source: *; x = no result given. The list is not random: actives were taken first. Their share in the collection is about 4.5%.

SMILES	OX1R antag-1	CHO parental Ca	OX1R antag-2	TAAR1 antag	GPR7 antag	TAAR1 agonist	TAAR1 ag confirm	Ga16 ag counter	TAAR1 desens	Ga16 nonsel ant
COc1ccc(NC(=O)CC(C)c2ccccc2)cc1S(=O)(=O)N1CCOCC1 (stereo not drawn)	4	-16	-18	-10	x	10	x	x	x	x
Cc1c(CNCCc2ccccc2Cl)c(C(=O)O)c(C)n1-c1ccccc1	-7	-20	-32	65*	-8	90*	92*	25*	74*	6
CC(=O)N1CCCC(c2cc(C(=O)Nc3ccccc3)no2)C1 (stereo not drawn)	x	x	x	-4	x	2	x	x	x	x
COC(=O)c1nn(-c2ccc(OC)cc2)c(=O)cc1NN	19	-15	-4	-7	9	6	x	x	x	x
O=C(NCCS(=O)(=O)NCCc1ccccc1)c1ccc2c(c1)OCO2	13	-4	-13	x	x	x	x	0	x	7
CC(=O)n1cc(N(C(=O)CCl)c2ccccc2)c2ccccc21	5	-6	-9	-21	-7	3	x	x	x	x
Cc1cc(-c2csc(N)n2)c(C)n1CCc1ccccc1	12	-5	-4	37	-9	78*	102*	11	89*	-3
Oc1ccc(C[C@@H]2CNCCN2CCC23CC4CC(CC(C4)C2)C3)cc1	16	9	0	5	x	48*	62*	31*	41	42*
Cc1ccc(C(=O)N2CCOCC2)cc1S(=O)(=O)N1CCCC1	-1	6	-6	-17	-5	1	x	x	x	x
Cc1ccccc1C(=O)NNC(=S)NC(=O)c1ccccc1	-1	-2	24	55*	2	123*	135*	112*	100*	78*
Cc1ccc2[nH]cc(CCNC(=O)c3cccs3)c2c1	x	x	x	3	26	5	x	x	x	x
O=C(Nc1cccnc1)c1cc(F)c(F)cc1Cl	26	-1	-4	-19	-5	8	x	x	x	x
O=C(NCc1cccc(F)c1)Nc1nnc([C@H]2C[C@H](O)[C@@H](CO)O2)s1	x	x	x	4	x	2	x	x	x	x
COc1ccccc1CNC(=O)COC(=O)/C=C/c1ccc(OC(F)F)c(OC)c1	28	4	-14	78*	x	92*	47*	23*	57*	23*
COc1cc(CNCCc2ccc(F)cc2)ccc1OCc1ccc(Cl)nc1	10	-12	-10	-4	15	37	x	x	x	x
O=[N+]([O-])c1cc2c(ccc3occc32)o1	x	x	x	2	x	-2	x	x	x	x
O=C(NN1C(=O)C2C(c3ccccc3)C=CC(c3ccccc3)C2C1=O)c1ccccc1 (stereo not drawn)	22	-1	1	68*	-10	70*	13	13*	37	29*
CCCOc1cc(NCc2ccccc2)c2ncn(C(C)C)c2c1	15	-30	-61	-1	x	61*	41*	18*	1	-2
O=C(NNC(=S)NC(=O)c1ccc(Br)cc1)c1cccc([N+](=O)[O-])c1	2	1	-2	35	15	135*	105*	88*	40	21
Cc1c(NC(=O)c2ccc(C(=O)Nc3c(C)n(C)n(-c4ccccc4)c3=O)cc2)c(=O)n(-c2ccccc2)n1C	-2	-5	-24	-18	-19	0	x	x	x	x
COc1cc(CNCCc2ccccc2)ccc1OCc1ccc(Cl)nc1	25	-17	-23	7	17	54*	71*	10	43	12
N=c1c(C(=O)NCC2CCCO2)cc2c(=O)n3ccccc3nc2n1Cc1ccccc1Cl (stereo not drawn)	30	-6	-4	7	9	-1	x	x	x	x
Cc1ccc(S(=O)(=O)N2CCOC2CNC(=O)C(=O)NCCc2ccccc2)cc1 (stereo not drawn)	44	-5	-19	37	-10	58*	82*	1	41	15
O=C(/C=C/c1ccco1)N1CCCC(c2ccccc2)C1 (stereo not drawn)	8	-10	-22	18	-3	49*	33	-1	31	7
CN(N=Cc1ccccc1O)C(=O)c1ccccc1N	x	x	x	-4	x	1	x	x	x	x
SMILES	OX1R antag-1	CHO parental Ca	OX1R antag-2	TAAR1 antag	GPR7 antag	TAAR1 agonist	TAAR1 ag confirm	Ga16 ag counter	TAAR1 desens	Ga16 nonsel ant
Cc1cccc(C(=O)Nc2scc(-c3ccc(Br)cc3)c2C(=O)O)c1	17	-6	8	2	x	5	x	x	x	x
CN(C)c1ccc(S(=O)(=O)N2CCCCC2)cc1NC(=O)CCNC(=O)c1ccccc1Cl	x	x	x	-10	x	3	x	x	x	x
Cc1cc(C(=O)CN2C(=O)NC(C)(c3ccc(F)c(F)c3)C2=O)c(C)n1C1CC1 (stereo not drawn)	x	x	x	48	x	68*	84*	30*	39	16
Clc1ccc2oc(SCc3cccnc3)nc2c1	8	-12	-29	-11	15	5	x	x	x	x
Nc1c(NCCC2=CCCCC2)c(=O)[nH]c(=O)n1Cc1ccccc1	11	-18	-34	-13	-8	55*	68*	2	28	7
COc1ccc2oc(=O)c(C(=O)NC3CCCCCC3)cc2c1	6	-11	-30	-13	-2	7	x	x	x	x
COC(=O)c1cc2ccccc2oc1=O	31	-4	-21	-13	-9	4	x	x	x	x
NC(c1ccccc1)c1csc(NC(=O)NCCc2ccccc2)n1 (stereo not drawn)	x	x	x	11	x	62*	28	5	16	15
COc1ccc(OC)c(-c2nc(C(=O)NCC3CCCO3)cc3c2[nH]c2ccccc23)c1 (stereo not drawn)	20	-18	-37	39	-2	1	x	x	x	x
COc1ccc(C(=O)NNC(=S)NC(=O)c2cc(-c3ccccc3)nc3ccccc23)cc1	26	-10	-3	88*	-13	128*	122*	94*	95*	73*
FC(F)(F)c1cc(CCN2CCNC[C@@H]2Cc2ccccc2)cc(C(F)(F)F)c1	-1	6	-8	-1	x	57*	58*	17*	33	18
